# Bioassay records (PubChem BioAssay)
# SKN-1 inh: blocks SKN-1 activity in C. elegans | 0.49% of 360,000 active | C. elegans VP596 Pgst-4::GFP/RFP ratio, acrylamide-induced, 24 h | inhibition, % at 21.8 µM | AID 624304;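 active means interference check ratio from 0.5 to 1.5 plus GFP to RFP signal ratio inhibition reaching or exceeding a fixed threshold, cut at about 30% in these data, passing the limit was not always enough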
# eIF4H FP inh: inhibitors of RNA binding by human eIF4H; eIF4H fluorescence polarization binding assay; AID 2012; 0.94% of 290,000 active; inhibition, % at 35 µM;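 further: calls also rest on retests at 20 µM and on dose response follow-up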
# PABP polyA inh: PABP-poly(A) binding inhibition; 1% of 290,000 active; inhibition, % at 35 µM; P11940; PABP-poly(A) RNA binding, fluorescence polarization;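 further: calls also rest on retests at 20 µM and on dose response follow-up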
# MLLE-PAM2 inh: inhibitors of microRNA-mediated deadenylation, human PABP1 MLLE binding; P11940; GST-MLLE / FITC-PAM2 fluorescence polarization; inhibition, % at 20 µM; 0.36% of 360,000 active; in the data active means inhibition above about 35%, passing the limit was not always enough
# MT1-MMP act inh: MT1-MMP (human) activation inhibition; P50281; HT1080 RFP-PRO-GFP cells, GFP/RFP ratio fluorescence, overnight; percent of plate control window, DMSO zero; GFP/RFP ratio change, % at 20 µM; 0.061% of 360,000 active; AID 651647;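 active means GFP/RFP ratio change of at least 30% with cell ATP level not reduced by more than half and red fluorescence within 50% of control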
#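 Assay system – RFP-PRO-GFP reporter HT1080 cells · Compound dosing – single dose of 20 µM compound, 1% DMSO final · Incubation – overnight compound exposure at 37 °C · Measure – GFP/RFP fluorescence ratio · Benchmarks – DMSO wells and RFP-L50D-GFP cells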
# Numbers stand for hits; - = inactive; ? = inconclusive; . = not tested or not shown; + = active, no number. Rows were chosen to be rich in hits. Some 1.7% of all compounds tested hit in one or more screens of this group. Unless noted, how the calls were made is not given here.
SMILES,SKN-1 inh,eIF4H FP inh,PABP polyA inh,MLLE-PAM2 inh,MT1-MMP act inh
O=[N+]([O-])c1ccc(/C=C/C2=NN(c3ccccc3)C(c3ccco3)C2)o1 (stereo not given),33,-,-,-,-
O=C(O)CCNc1cc2ccccc2cc1C(=O)O,36,-,-,-,-
CN1C(=O)N(C)C2C1NC(=O)N2C (stereo not given),-,-,-,-,-
CC(C)(C)NCC(O)COc1ccccc1C1CCCC1 (stereo not given),-,.,.,-,-
O=C(O)C1OC(Oc2c(-c3ccc(O)c(O)c3)oc3cc(O)cc(O)c3c2=O)C(O)C(O)C1O (stereo not given),.,76,14,.,.
O=C1CCCN1CCCNc1ccc2nnc(CCC(=O)N3CCN(c4ccccc4)CC3)n2n1,-,-,-,-,-
CCC(C)N(C(=O)COC(=O)CNC(=O)c1sc2ccccc2c1Cl)C1CCS(=O)(=O)C1 (stereo not given),-,-,-,-,-
Cc1oc(-c2ccc(Cl)cc2)cc1-c1nn2c(-c3ccoc3C)nnc2s1,-,85,59,-,-
CCc1ccc(OCC(=O)NC(NC(=S)Nc2ccccc2OC)C(Cl)(Cl)Cl)cc1 (stereo not given),-,78,+,-,-
C=C(C)C(=O)Nc1cccc(C2=NOC3(C2)C[C@@H](C(N)=O)N(C(=O)CC(c2ccccc2)c2ccccc2)C3)c1 (stereo not given in full),-,90,52,-,-
Cn1cnnc1SCC(=O)Nc1ncc(C(F)(F)F)cc1Cl,-,-,-,-,-
Clc1ccc(-c2cn3cccnc3n2)cc1,-,-,-,-,-
O=C(O)c1ccc(Cn2cnc3cccnc32)cc1,-,-,-,43.0,-
CC(=O)Nc1ccc(S(=O)(=O)N(C)CC(=O)NNC(=O)c2cccs2)cc1,42,.,.,-,-
O=C(Nc1ccc([N+](=O)[O-])cc1)c1cccc([N+](=O)[O-])c1,-,.,.,-,-
C=C(C)C(=O)Nc1cccc(C2=NOC3(C2)C[C@H](C(N)=O)N(C(=O)CC)C3)c1 (stereo not given in full),-,92,-,-,-
O=C(NCC1CCCO1)c1ccc(NC(=O)c2cc(F)c(F)cc2Cl)cc1 (stereo not given),-,-,-,-,-
O=C(Nc1ccc2nc(-c3ccccc3)oc2c1)c1ccco1,75,-,-,-,-
COc1cc(C#N)ccc1OCC(=O)NCc1cccs1,-,1.9,-,-,-
CC1CN(C(=O)c2cc(Br)c(Br)s2)CC(C)O1 (stereo not given),-,.,.,-,-
O=C(NC1CCCC1)C1C(c2ccc(C(F)(F)F)cc2)=Nc2ccccc2N1C(=O)c1ccco1 (stereo not given),41,.,.,.,-
CN(c1ccc(O)cc1)c1nc(-c2cccs2)cs1,-,-,-,-,-
Oc1ccc(/C=N/n2cc(-c3ccccc3)[nH]c2=S)cc1,-,-,-,43,-
O=C(CN(c1ccccc1)S(=O)(=O)c1ccccc1)NCCSCc1ccco1,-,81,-,-,-
O=C(CN1CCOCC1)NN=C1CCCCCCCCCCC1,-,+,57,-,-
SMILES,SKN-1 inh,eIF4H FP inh,PABP polyA inh,MLLE-PAM2 inh,MT1-MMP act inh
O=C(C1CCN(S(=O)(=O)c2ccc(Cl)cc2)CC1)N1CCCCCCC1,-,-,-,-,-
Oc1c(Br)cc(/C=N/n2c(-c3ccccc3)n[nH]c2=S)c(Br)c1O,.,85,90,.,.
O=C(CN1C(=O)/C(=C/c2ccccc2Cl)SC1=S)NC1CCS(=O)(=O)C1 (stereo not given),-,-,-,39.2,-
O=C(NC(=S)Nc1cccc(Cl)c1N1CCOCC1)c1cccs1,-,-,-,42,-
Cc1cscc(C)c1=S,-,.,.,38.3,-
O=C(CCCN1C(=O)/C(=C\c2ccco2)SC1=S)Nc1ccc2ccccc2c1,-,78.5,1.4,-,-
CCSc1nc(=S)n(-c2ccccc2)c(C)c1C(C)=O,-,-,-,43.3,-
CCN1CCN(c2sc(S(C)(=O)=O)nc2S(=O)(=O)c2ccc(C)cc2)CC1,-,-,-,-,-
O=C(c1cc(COc2ccc(F)cc2Cl)on1)N1CC2C[C@@H]3CC1C[C@H](C2)C3,35,.,.,-,-
CCC(=O)N1CCN(c2ccc(NC(=O)c3cc4ccccc4o3)cc2Cl)CC1,31,-,-,-,-
COc1cccc2cc(/C(=N/O)c3ccccc3)oc12,-,-,-,-,-
CC(=O)N1CCc2[nH]c3ccccc3c2C1,-,-,-,-,-
CN(CC(=O)Nc1ccccc1C(F)(F)F)C(=O)CSCc1ccccc1,-,.,.,-,-
O=S(=O)(NCc1ccccc1)c1ccc(-n2cccn2)cc1,-,-,-,-,-
O=C(NC(=S)Nc1cccc(Cl)c1N1CCCCC1)c1cccs1,-,-,-,-,-
CCn1cc(S(=O)(=O)NC2CCCCC2)cn1,-,-,-,-,-
Cc1cc(C(=O)NC(=S)Nc2cccc(NC(=O)C(C)C)c2)ccc1[N+](=O)[O-],-,-,-,38,-
N#C/C(=C\c1ccc(Cl)cc1)c1nc2ccccc2o1,-,81,119,-,-
CC(=O)Nc1ccc(NC(=S)NC(=O)c2ccc(-c3ccccc3)cc2)cc1,-,.,.,-,-
COc1ccc(NC(=O)c2noc3c2CCC3)cc1,-,107,52,-,-
CCOC(=O)N1CCN(C(=O)c2ccc3c(c2)N=C(C)c2cc(Cl)ccc2S3)CC1,-,-,-,-,-
COc1ccc(C(=O)NCC(=O)N/N=C/C=C/c2ccccc2)cc1OC,-,-,-,-,-
C/C(=N\NC(N)=S)C1=CCC2C3CC[C@H]4CC(O)CC[C@]4(C)C3CC[C@]12C (stereo not given in full),-,-,-,-,-
Cc1ccc(C)c(NC(=S)NNC(=O)c2csc(C(C)C)c2)c1,-,13,66,39,-
Cc1ccccc1CNC(=O)c1ccc2sc([C@H]3C[C@H](O)[C@@H](CO)O3)nc2c1,39,.,.,-,-
SMILES,SKN-1 inh,eIF4H FP inh,PABP polyA inh,MLLE-PAM2 inh,MT1-MMP act inh
O=C1c2ccc3c4c(ccc(c24)C(=O)N1CCCCO)C(=O)N(CCCCO)C3=O,-,?,-,64,-
Fc1ccc(-c2nc3ccc(Br)cn3c2Cc2ccccc2C(F)(F)F)cc1,51,.,.,-,-
COc1ccc(NC(=O)CSc2nc3ccsc3c(=O)n2CCC(=O)O)c(OC)c1,-,-,-,-,-
Cc1nc(C(F)(F)F)ccc1C(=O)N1CCCCC1,-,-,-,-,-
CC(C)Cc1ccc(C(C)C(=O)Nc2nccs2)cc1 (stereo not given),-,80,+,-,-
CCn1c(SCc2nc3sc(C(=O)O)c(C)c3c(=O)[nH]2)nc2ccccc21,-,83,80,-,-
C(C#CCCCCCCCCC[n+]1ccccc1)#CCCCCCCCCC[n+]1ccccc1,-,-,-,-,-
Cc1ccc(NC(=O)c2cccs2)cc1NC(=O)c1ccco1,44,-,-,-,-
